T cruzi repl: inhibitors of intracellular T. cruzi growth, primary screen, luminescence, NIH3T3 host cells; T. cruzi beta-gal in NIH3T3, 90 h; inhibition, % (test concentration not listed); 300,000 tested, 1.4% active; AID 1885, 2009;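 active means mean inhibition across valid replicates above about 55%, limit read from the data; inconclusive means mean below that limit but half or more replicates reach it; inactive means mean below it, under half of replicates reach it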;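 further: signal also drops with host cell toxicity which is not excluded here; 0% = plate median of DMSO wells and 100% = zero luminescence signal; higher percent means less beta-gal luminescence so fewer parasites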
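System: mouse NIH/3T3 fibroblasts infected with β-gal-expressing T. cruzi Tulahuen C4 / Input: NIH/3T3 cells, 5,000 per well / Buffer or medium: Low-serum DMEM with 2% FBS / Probe or stimulus: 5000 reporter trypomastigotes per well / Schedule: ≥90 h infection period, 3 h prior cell attachment / Measured by: GalScreen luminescence, 60 min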
CHOP inh: inhibitors of CHOP promoter induction, primary screen, cell-based, unfolded protein response, luciferase reporter | CHO-K1 CHOP-promoter luciferase, tunicamycin-induced, 15-18 h | inhibition, % at 10 µM | 220,000 tested, 3.8% active;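 active means compounds that reduced the stress-induced luciferase reporter signal by more than about 70% of percent inhibition, limit read from the data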;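 further: 0% = tunicamycin plus vehicle and 100% = wells without tunicamycin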
CHOP UPR activ: activators of apoptotic CHOP UPR arm, primary screen, cell-based, CHO-CHOP luciferase reporter, luminescence, uHTS | UPR activation; percent of tunicamycin response over DMSO baseline | activation, % at 10 µM | 330,000 tested, 0.34% active | AID 449763, 2010;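 active means at 10 µM dose, activation of 40% or more, normalized to positive control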;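 further: 100% = tunicamycin at 10 µg/mL and 0% = DMSO alone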
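assay system = CHO CHOP reporter cells | amount = 500 CHO-CHOP cells per well | buffer or medium = F12 with 10% FBS | incubation = 16-18 h cell attachment, then 6 h compound exposure, 37 °C | detection = luminescence read with Steady-Glo | read-out = percent activation relative to tunicamycin control | controls = tunicamycin high control, DMSO low control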
L major viab: Leishmania major promastigote growth inhibition, primary screen | Leishmania major promastigotes, resazurin fluorescence viability | inhibition, % at 10 µM | 200,000 tested, 9% active; in the data active means inhibition above about 50%;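 further: promastigotes grown with compound for 44 hours at 28 °C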
Dynein cargo inh: inhibitors of GR-EGFP nuclear translocation, primary screen, dynein cargo transport inhibitor project, imaging, high-content, 3617.4 mouse cells; 220,000 tested, 0.47% active; z-score, hits read low; test concentration mostly 20 µM; stimulated with dexamethasone, 1 µM; active compounds read low; AID 1381, 2008;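 active means plate z-score of nuclear minus cytoplasmic receptor signal below a set negative limit, without overly bright fluorescence or cell loss, cut at about -3.5 in these data, passing the limit was not always enough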;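 further: z-score of nuclear minus cytoplasmic ring GR-EGFP intensity difference per well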
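medium = tetracycline-free induction medium containing charcoal-stripped FBS | also added = 1.0 µM final dexamethasone stimulus | schedule = 48 h induction, 1 h compound, 30 min dex at 37 °C | technique = fixed, Hoechst-stained cells imaged at 10x for EGFP | measure = GR-EGFP nuclear translocation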
UPR XBP1 act: activators of adaptive XBP1 UPR arm, primary screen, cell-based, CHO-XBP1 luciferase reporter, luminescence, uHTS. AID 463104, 2010. IRE1-XBP1 UPR activation; percent of tunicamycin response, DMSO as zero. 330,000 tested, 0.33% active. activation, % at 20 µM;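 active means versus positive control, 20 µM dose yields 30% or more activation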;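 further: 100% = tunicamycin at 10 µg/mL and 0% = DMSO only wells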
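Material: CHO cell line with stable XBP1 luciferase reporter; buffer or medium: F12 medium containing 10% fetal bovine serum; compound: single point, 20 µM final compound, 1% DMSO; incubation: 6 h treatment, 37 °C; measured by: glow luminescence from Steady-Glo reagent; evaluation: activation, % of tunicamycin; control set: tunicamycin high, DMSO low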
Dynein confirm: dynein cargo transport inhibitors, GR-EGFP translocation, confirmation, imaging, high-content imaging, GR-EGFP cells. shares compounds with Dynein cargo inh. 3617.4 GR-EGFP nuclear translocation imaging, dexamethasone-induced. calls only at 20 µM. 1,000 tested, 69% active;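 active means inhibition of receptor movement into the nucleus at or above a set limit in both runs, with normal cell brightness and cell count; inconclusive means limit reached in only one run, brightness and count normal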;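 further: dexamethasone at 1 µM final in well for 30 min; nuclear minus cytoplasmic GR-EGFP mean intensity difference in channel 2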
CHOP inh conf: retest of CHOP induction inhibitors, confirmation, cell-based; CHO-CHOP promoter luciferase reporter, tunicamycin-induced, luminescence; shares compounds with CHOP inh; AID 504437, 2011; inhibition, % at 10 µM; 2,100 tested, 45% active;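 active means mean of three repeat readings of reporter signal inhibition above a set limit, cut at about 70% in these data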;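 further: 0% = tunicamycin plus vehicle and 100% = wells lacking tunicamycin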
CHOP UPR conf: activators of apoptotic CHOP UPR arm, confirmation, cell-based, CHO-CHOP luciferase reporter, single concentration. 1,000 tested, 64% active. activation, % at 10 µM. shares compounds with CHOP UPR activ. AID 463112, 2010. CHO-CHOP cells, CHOP-luciferase reporter luminescence; percent of tunicamycin response, DMSO as zero; in the data active means activation above about 33%;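 further: 0% = DMSO wells and 100% = tunicamycin 10 µg/mL wells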
Active calls of the source: *; i = inactive; u = inconclusive; x = no result given; + = active, no number. This excerpt belongs to a sample that is enriched for hits.

SMILES | T cruzi repl | CHOP inh | CHOP UPR activ | L major viab | Dynein cargo inh | UPR XBP1 act | Dynein confirm | CHOP UPR conf | others
O=C(COC(=O)/C=C/c1cccc(F)c1)NC(=O)NCc1ccccc1 | x | x | 0 | x | x | -3 | x | x
CCOC(=O)c1c(N)c2cc([N+](=O)[O-])ccc2n1C | 32 | 23 | 3 | x | 0.16 | 3 | x | x
Cc1cc(C(=O)Cn2ncc(Cl)c(Cl)c2=O)c(C)n1CC(F)(F)F | -29 | 38 | 96* | 63* | -5.1* | 2 | + | 62*
COc1ccc(C2=CC(=O)N(Nc3ccccc3)C2=O)cc1 | -33 | 101* | 48* | 7 | -5.1* | -4 | + | 149* | CHOP inh conf=-20
Cc1c(C(=O)NCC(C)C)sc2nc(-c3ccc(F)cc3)cn12 | 11 | 3 | 5 | -3 | -0.28 | 4 | x | x
CCNC(=O)N(C)C[C@H]1N[C@@](CC)(C(=O)OC)[C@H]2C(=O)N(C)C(=O)[C@@H]12 | x | x | -2 | x | x | -1 | x | x
CCSc1nc2c(cnn2-c2ccccc2)c(=O)n1N | -9 | -10 | 7 | x | 1.6 | 1 | x | x
COC(=O)Cn1cc([N+](=O)[O-])nc1C | -19 | 1 | 1 | -1 | 1.3 | -2 | x | x
Cc1ccccc1-n1nnnc1SCC(=O)NCC1(N2CCOCC2)CCCCC1 | x | x | 1 | x | x | 0 | x | x
CCOC(=O)c1c(S(=O)(=O)NCC(C)c2ccccc2)c(C)n(C)c1C (stereo unspecified) | 12 | x | 2 | x | x | -2 | x | x
O=C(CN1CCCCCCC1)Nc1cccc(Cl)c1Cl | 4 | 29 | -4 | 8 | -0.51 | 2 | x | x
CCC(=O)Nc1ccc(C(=O)Cn2ncc(Cl)c(Cl)c2=O)cc1 | 49 | -33 | 63* | x | -4.4* | 0 | + | 74*
COc1cc(CN2CCN(Cc3ccc(C(F)(F)F)cc3)CC2)cc(OC)c1OC | 27 | x | -1 | x | x | -2 | x | x
CCOC(=O)COc1ccc(/C=C/[N+](=O)[O-])c(OCC(=O)OCC)c1 | 11 | 111* | 358* | 100* | -4.8* | -6 | + | -10 | CHOP inh conf=-96
N#C/C(=C/c1ccc(N2CCOCC2)o1)c1ccc(Cl)cc1 | 13 | -50 | x | 15 | -9.1 | x | i | x
Cc1[nH]n(-c2cccc3ccccc23)c(=O)c1C=Nc1ccc2[nH]c(=O)[nH]c2c1 | -7 | 1 | 1 | 6 | 1.6 | -1 | x | x
O=C(NCc1cccnc1)/C(=C/c1ccc(-c2ccc(Cl)cc2)o1)S(=O)(=O)c1ccccc1 | 49 | 104* | 136* | 101* | -5.3* | -5 | + | 91*
O=C(COC(=O)[C@@H]1CCCN1C(=O)c1cccs1)Nc1cccc([N+](=O)[O-])c1 | x | x | 1 | x | x | -1 | x | x
CCN(CC)C(=O)c1cc([N+](=O)[O-])cc2c1-c1ccc([N+](=O)[O-])cc1C2=C(C#N)C#N | 3 | -51 | 169* | x | -4.9* | 8 | u | 27
NS(=O)(=O)c1ccc(N2CCN(C(=O)C3COc4ccccc4O3)CC2)nc1 (stereo unspecified) | x | x | 0 | x | x | -1 | x | x
COc1ccc(Nc2nccc(N(C)C)c2C#N)cc1 | -20 | 16 | 0 | -4 | -0.044 | 3 | x | x
Cc1ccc(-c2nnnn2-c2ccc(C)cc2)cc1 | -2 | 7 | 1 | 33 | 0.12 | 1 | x | x
O=C(Cn1ncc(Cl)c(Cl)c1=O)N1CCN(S(=O)(=O)c2ccc3ccccc3c2)CC1 | 51 | 99* | 94* | 99* | -4* | -5 | + | 25 | CHOP inh conf=-25
CCOCCc1nnc(NC(=O)CCS(=O)(=O)c2ccccc2)s1 | 2 | x | -2 | x | x | -2 | x | x
COc1cc(/C=C/C(=O)Nc2ccncc2)cc(OC)c1OC | 25 | 3 | -1 | 8 | 0.37 | -2 | x | x
SMILES | T cruzi repl | CHOP inh | CHOP UPR activ | L major viab | Dynein cargo inh | UPR XBP1 act | Dynein confirm | CHOP UPR conf | others
CCOc1ccc(-c2nnn(CC(=O)Nc3cccc(OC)c3)n2)cc1OCC | 0 | 49 | -1 | 8 | 2.9 | -2 | x | x
CC1(C)CC(=O)C2=C(C1)OC1=C(C(=O)CC(C)(C)C1)C2c1ccc(O)cc1O | 5 | x | 208* | 76* | -5.2 | -5 | + | -9 | CHOP inh conf=-86
CCN(CC)S(=O)(=O)c1cc(NC(=O)Cn2ncc(Cl)c(Cl)c2=O)ccc1C | u | 53 | 95* | x | -4.5* | -3 | + | 67*
O=C(/C(=C/c1ccc(Cl)cc1)c1nc2ccccc2[nH]1)c1ccccc1 | 68* | -48 | 211* | 100* | -4.7* | 0 | + | 158*
O=C1/C(=C/c2ccc(N3CCOCC3)o2)SC(=Nc2ccccc2)N1CCc1c[nH]c2ccccc12 | 71* | -20 | 110* | 100* | -7 | -10 | + | 36*
Cc1cc(C)nc(S/C=C/C(=O)c2ccccc2F)n1 | 41 | 85* | 73* | x | -3.7* | 0 | + | 8
CCn1c(C)c(CS(=O)(=O)c2ccccc2)[nH]c1=O | -14 | -32 | 2 | -1 | -5.6* | -5 | + | x
COc1cc(/C=C(/C(=O)c2cccs2)c2nc3ccccc3[nH]2)cc(OC)c1O | 52 | -90 | 126* | 100* | -4.6* | 8 | + | 161*
C[C@H](CO)N1C[C@H](C)[C@@H](CN(C)C(=O)NC2CCCCC2)Oc2ccc(NS(C)(=O)=O)cc2C1=O | x | x | 2 | x | x | 0 | x | x
COc1cc(NC(=O)Nc2ccccc2OC)c(OC)cc1NC(=O)CN1CCCCC1 | 11 | 3 | -1 | 23 | 0.15 | -1 | x | x

Source: PubChem (several laboratories)
